GAA850 FXN act: activators of GAA850 frataxin (FXN) promoter. HEK293 lucGAA850 FXN promoter luciferase reporter, 24 h; percent of 10 µM SAHA response. activation, % at 6 µM. 0.56% of 360,000 active. AID 540364;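 active = activation above the average of all compounds screened plus 3 SD, cutoff fixed separately per campaign, cut at about 7.5% in these data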;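 note: 0% = DMSO wells and 100% = 10 µM SAHA wells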
ABHD5 PLIN5 PPI: ABHD5-PLIN5 protein interaction inhibition; Split G. princeps luciferase complementation, luminescence, 4 h; inhibition, % at 4 µM; 0.78% of 360,000 active; AID 602281;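 active = inhibition above the mean inhibition across every tested compound plus 3 SD, cut at about 22% in these data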;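 note: 0% = DMSO only wells and the 100% control is not disclosed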
Target sequence (Q00G26 whole entry, looked up): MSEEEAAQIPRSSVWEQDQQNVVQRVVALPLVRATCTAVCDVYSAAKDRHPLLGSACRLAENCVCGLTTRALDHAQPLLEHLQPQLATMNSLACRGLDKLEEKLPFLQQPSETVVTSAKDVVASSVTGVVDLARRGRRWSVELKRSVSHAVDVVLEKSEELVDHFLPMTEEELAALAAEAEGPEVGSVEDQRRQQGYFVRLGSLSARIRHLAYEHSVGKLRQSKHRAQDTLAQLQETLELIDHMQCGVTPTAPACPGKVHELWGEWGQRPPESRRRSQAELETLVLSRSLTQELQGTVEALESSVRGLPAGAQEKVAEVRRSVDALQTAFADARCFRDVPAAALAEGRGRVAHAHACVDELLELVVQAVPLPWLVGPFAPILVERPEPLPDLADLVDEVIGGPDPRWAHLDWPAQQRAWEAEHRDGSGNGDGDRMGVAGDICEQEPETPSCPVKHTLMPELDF
Target sequence (Q8WTS1 whole entry, looked up): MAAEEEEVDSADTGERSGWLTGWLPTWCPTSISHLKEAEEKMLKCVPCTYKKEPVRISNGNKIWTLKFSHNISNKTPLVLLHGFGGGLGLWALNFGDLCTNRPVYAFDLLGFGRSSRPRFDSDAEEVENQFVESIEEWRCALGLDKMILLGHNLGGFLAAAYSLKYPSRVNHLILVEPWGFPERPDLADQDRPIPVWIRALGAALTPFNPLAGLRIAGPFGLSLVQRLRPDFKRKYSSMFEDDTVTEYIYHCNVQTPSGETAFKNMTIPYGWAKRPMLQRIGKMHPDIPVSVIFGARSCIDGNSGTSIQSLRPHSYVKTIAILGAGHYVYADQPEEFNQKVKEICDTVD
Hsp70 activator: switches on Hsp70 transcription. HeLa Hsp70 promoter luciferase reporter, luminescence; scaled: vehicle 0, proteasome-inhibitor control 100%. activation, % at 10 µM. 0.04% of 200,000 active;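 active = activation above the mean across all tested compounds plus 3 SD, cutoff set per campaign, cut at about 5.5% in these data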;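 note: 100% = MG132 at 30 µM as the positive control and 0% = DMSO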
HIF activator: HIF pathway transcriptional activation; AID 1910; activation, % at 7.5 µM (by protocol); U2OS HRE-luciferase reporter, luminescence; normalized: DMSO 0%, desferrioxamine 100%; 0.32% of 300,000 active;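 active = mean activation of at least 10% of the iron chelator positive control signal, with at least half of replicates also reaching 10%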
TAG inh: reduces triacylglycerol accumulation in H9c2 cells. inhibition, % at 12.5 µM. Nile Red lipid (TAG) fluorescence; cells loaded with 200 µM oleic acid. 0.66% of 230,000 active;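 active = pattern-corrected inhibition of lipid staining of at least 50% with the nuclear-stain viability signal not falling by more than 50%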;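 note: 0% = DMSO wells and 100% = triacsin C control wells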
Rad51 HR inh: blocks human Rad51 in homologous recombination; AID 1385; hRad51 DNA strand exchange, fluorescence dequenching; Q06609; inhibition, % at 10 µM; 0.085% of 200,000 active;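 active = inhibition above 40% at the single screening dose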;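 note: 0% = DMSO control wells and 100% = blanks with heterologous ssDNA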
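Material: hRad51 filaments on single-stranded DNA; Reagent: Donor/quencher-labelled 47-bp dsDNA substrate; Compound: 10 µM final, single point; Schedule: 37 °C 15-min filament assembly, 30-min compound preincubation, 15-min exchange; Technique: FRET fluorescence, excitation 485 nm, emission 520 nm; Benchmarks: control wells and blank wells on each plate.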
ABHD5 PLIN5 conf: confirmation of human ABHD5-PLIN5 interaction inhibitors. shares compounds with ABHD5 PLIN5 PPI. biochemical ABHD5-PLIN5 interaction, luminescence. inhibition, % at 4 µM. 67% of 2,200 active. AID 651612; in the data active = inhibition above about 23%;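 note: 0% = DMSO vehicle wells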
HNF4 split-luc: HNF4 split-luciferase signal hit, counter-screen. shares compounds with ABHD5 PLIN5 PPI. HNF4 dimerization, luminescence, biochemical. inhibition, % at 4 µM. 77% of 2,200 active. AID 651674;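 active = mean inhibition across replicate wells exceeding the computed hit threshold, cut at about 13% in these data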;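 note: light from luciferase halves that rejoin when HNF4 fusion proteins dimerize; 0% = DMSO only wells and the 100% control is not given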
* hit, by the source's call; nt = no result given. Shown are actives, neighbours in structure and some others; about 1.9% of the full set was active somewhere.

SMILES	GAA850 FXN act	ABHD5 PLIN5 PPI	Hsp70 activator	HIF activator	TAG inh	Rad51 HR inh	ABHD5 PLIN5 conf	HNF4 split-luc
COc1ccc(-c2oc3ccccc3c(=O)c2OC(=O)c2ccc(C)cc2)cc1	0.1	6.3	-0.2	0.7	nt	-4.2	nt	nt
COc1ccc(C2CCCN2C(=S)Nc2ccc(C)cc2Cl)cc1OC (stereo unspecified)	2.2	4.2	-0.1	0.4	-3.9	3.5	nt	nt
COc1ccc(/C=C/C(=O)O)cc1S(=O)(=O)NCc1ccccc1	2.4	-3.9	nt	0.3	2.0	nt	nt	nt
Cc1cccc(CS(=O)(=O)c2ncc(Cl)c(C(=O)NCc3ccc4c(c3)OCO4)n2)c1	-1.6	49.5*	nt	5.1	nt	nt	86.8*	105.4*
CCSC1(SCC)N=C(N)C2(C#N)C(c3ccc(OC)c(OC)c3OC)C12C#N (stereo unspecified)	-1.5	25.0*	nt	2.9	18.1	-1.2	78.5*	71.7*
CCOc1ccc(NCc2cccn2-c2nnc(N3CCC(C(=O)NCCCN4CC(C)CC(C)C4)CC3)s2)cc1 (stereo unspecified)	0.9	8.8	nt	-0.5	nt	nt	nt	nt
Cc1ccnc(NC(=S)NC(=O)/C=C/c2ccco2)c1	3.5	23.5*	0.9	6.8	4.5	5.7	2.4	11.1
COc1cc(O)ccc1/C=N/NC(=O)c1ccc([N+](=O)[O-])cc1	-0.9	0.3	-0.1	-0.6	-18.5	7.9	nt	nt
COC(=O)c1ccc(NC(=O)COC(=O)COc2cccc3c2OC(C)(C)C3)cc1	2.1	1.3	nt	nt	4.7	nt	nt	nt
COc1ccc(/C=C2/CCc3ccccc3C2=O)cc1OC	6.9	10.0	0.0	4.7	nt	nt	nt	nt
COc1cc2c(cc1OC)C(COc1ccccc1OC)N(C(=O)C(C)C)CC2 (stereo unspecified)	1.6	-3.9	0.0	0.0	23.6	0.8	nt	nt
COc1ccc2c(c1)/C(=C/c1cc(OC)c(OC)c(OC)c1)C(=O)N2	-1.4	36.1*	nt	nt	42.5	nt	49.4*	43.6*
NC(=O)c1ccc(-n2c(CCC(=O)O)ccc2-c2cccs2)cc1	0.8	31.2*	-0.2	-0.1	-0.3	nt	0.5	40.2*
Cc1ccc(C(c2ccc(C)c(C)c2)C(O)C2OC(=O)C(O)C2O)cc1C (stereo unspecified)	-1.4	-10.0	nt	nt	15.8	nt	nt	nt
C=CCn1c(SCC(=O)NCCCC(=O)OCC)nc2scc(-c3ccco3)c2c1=O	0.0	30.5*	0.0	-0.1	-8.1	-4.4	6.9	13.2*
COc1ccc(-c2nc(CN3CCN(Cc4cccc(Cl)c4)CC3)c(C)o2)cc1	2.9	-0.7	nt	0.1	-7.9	nt	nt	nt
CC1C/C(=C\c2cccnc2)C(=O)/C(=C/c2cccnc2)C1 (stereo unspecified)	-13.5	91.0*	110.0*	nt	nt	6.8	99.7*	92.5*
Cc1cccc(NC(=S)N(CCCN2CCOCC2)C(C)c2cc3ccccc3o2)c1C (stereo unspecified)	-1.4	-2.7	0.0	-0.5	-3.7	-15.7	nt	nt
CCOc1ccc(NCc2nc3ccccc3n2CCOc2ccccc2)cc1	2.9	25.3*	-0.1	0.4	nt	30.1	7.7	11.0
COc1ccc(S(=O)(=O)Nc2cccc3c2O[C@H](CN(C)Cc2ccncc2)[C@@H](C)CN([C@H](C)CO)C3=O)cc1	0.8	24.3*	nt	nt	-10.1	nt	3.3	0.2
O=C(O)CCC(=O)Nc1sc2c(c1C(=O)Nc1ccccc1)CCCCC2	6.0	23.7*	-0.3	1.1	16.8	0.6	8.9	-14.8
O=C(COC(=O)c1c[nH]c(=O)[nH]c1=O)Nc1ccccc1	4.5	-3.8	0.1	-0.4	8.2	-2.7	nt	nt
O=C(O)CCC(=O)Nc1sc2c(c1C(=O)Nc1cccc3ccccc13)CCCCC2	3.0	-17.7	-0.3	1.6	nt	11.5	nt	nt
COc1ccc(C2=Nn3c(nnc3-c3ccccc3Cl)SC2)cc1OCC1CC1	-2.9	-9.0	nt	nt	-3.3	nt	nt	nt
C=CC(=O)N1C/C(=C/c2ccc(F)cc2)C(=O)/C(=C\c2ccc(F)cc2)C1	-14.4	99.7*	nt	nt	78.0*	nt	101.9*	105.5*
SMILES	GAA850 FXN act	ABHD5 PLIN5 PPI	Hsp70 activator	HIF activator	TAG inh	Rad51 HR inh	ABHD5 PLIN5 conf	HNF4 split-luc
O=C(/C=C/c1cccc([N+](=O)[O-])c1)c1cccs1	6.2	74.2*	0.0	1.8	nt	9.2	97.3*	102.2*
O=C1/C(=C\c2ccccc2)CN(C(=O)CCN2CCCCC2)C/C1=C/c1ccccc1	-14.5	98.3*	nt	nt	45.8	nt	103.1*	108.0*
Cc1ccccc1CC1(C)C(=O)Nc2ccc(S(=O)(=O)NC3CCCCC3)cc21 (stereo unspecified)	1.7	0.9	nt	nt	6.6	nt	nt	nt
O=C(C=Cc1cccs1)c1cccs1	4.5	8.5	nt	nt	-6.8	nt	nt	nt
Cc1nn(CC(=O)OCC(=O)NCCc2ccc(F)cc2)c(C)c1[N+](=O)[O-]	0.9	-2.4	nt	nt	-2.5	nt	nt	nt
CC(=O)N=c1c(C#N)cc2c(=O)n3cccc(C)c3nc2n1Cc1ccco1	2.7	49.4*	nt	0.1	13.4	6.7	12.8	14.3*
Cc1cc2c(c(=O)n1Cc1ccco1)C(c1cccnc1)C(C#N)=C(N)O2 (stereo unspecified)	1.8	42.1*	-0.2	0.0	-2.9	4.2	9.1	23.9*
Cc1ccc(S(=O)(=O)NC2CCCCC2)cc1C(=O)N1CCC(C(N)=O)CC1	0.2	35.5*	nt	nt	-2.2	nt	5.6	1.9
COC(=O)c1ccc2c(c1)C(C)(C)C(/C=C/c1ccc(OC)c(OC)c1OC)=[N+]2C	3.8	47.0*	-0.4	0.2	125.0	7.1	101.3*	101.1*
O=C(O)c1ccc(/C=C2\COc3ccccc3C2=O)cc1	-0.1	32.1*	nt	1.4	nt	nt	84.0*	78.3*
Cc1ccc(C(=O)NCc2ccco2)cc1S(=O)(=O)N1CCCCC1	1.9	26.1*	-0.1	0.0	nt	-5.0	12.7	7.6
Cc1ccc(Cc2c(-c3ccco3)nc3c(C)cc(Br)cn23)cc1	nt	63.7*	nt	nt	nt	nt	48.2*	65.9*
COc1cc(SC#N)ccc1N=Cc1c(C)[nH]n(-c2ccc(C)cc2C)c1=O	-3.1	26.8*	-0.3	-0.4	nt	-17.9	38.2*	26.2*
CCCCOC(=O)Nc1cc(C(=O)OC)ccc1C(=O)OC	-1.9	27.6*	-0.3	-0.2	nt	nt	42.6*	5.5
COC(=O)[C@H](C)NC(=O)NCc1ccc(F)cc1	-0.9	-9.0	-0.1	-0.5	nt	1.0	nt	nt
CCCC(=O)NC(c1ccco1)c1cc([N+](=O)[O-])c2cccnc2c1O (stereo unspecified)	2.8	35.0*	-0.3	-0.1	-0.7	0.0	16.7	24.4*
O=C(NC(Cc1ccccc1)C(=O)O)/C(=C/c1ccc([N+](=O)[O-])cc1)NC(=O)c1ccccc1Br (stereo unspecified)	1.8	2.4	-0.5	-0.1	-13.3	-14.2	nt	nt
